# Source: ChEMBL document CHEMBL1131236, “Antitumor agents. 185. Synthesis and biological evaluation of tridemethylthiocolchicine analogues as novel topoisomerase II inhibitors” (J Med Chem, 1998)
# Legend:
# CAKI-1 [1] = test: (§1) In vitro percent inhibition of CAKI-1, Kidney carcinoma; format: functional, Homo sapiens; set-up: concentration or dose not given beside the values
# CAKI-1 [2] = test: In vitro growth inhibition of CAKI-1, Kidney carcinoma; format: functional, cell-based; details: Homo sapiens
# Method in brief: (§2)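 Human tumor lines screened in-house: KB, A549, MCF-7, CAKI-1 and SK-MEL-2. Read-out was SRB staining with absorbance at 562 nm.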
# Tubulin = format: protein-complex assay
# KB [3] = test: In vitro growth inhibition of KB, epidermoid carcinoma of the nasopharynx.; format: functional, cell-based; details: Homo sapiens; method in brief: as §2
# MCF7 [4] = test: (§3) In vitro growth inhibition of MCF-7, breast adenocarcinoma.; format: functional, cell-based; details: Homo sapiens; method in brief: as §2
# SK-MEL-2 [5] = test: In vitro percent inhibition of SK-MEL-2 cells, malignant melanoma.; format: functional, Homo sapiens; set-up: concentration or dose not given beside the values
# SK-MEL-2 [6] = test: In vitro growth inhibition of SK-MEL-2, malignant melanoma.; format: functional, cell-based; details: Homo sapiens; method in brief: as §2
# A549 [7] = test: In vitro growth inhibition of A549, lung carcinoma.; format: functional, cell-based; details: Homo sapiens; method in brief: as §2
# DNA topoisomerase II [8] = molecular target: T1, DNA topoisomerase II (Homo sapiens, UniProt P11388+Q02880); test: In vitro activity against mammalian topoisomerase II measured as ATP-dependent unknotting of P4 DNA compared to enzyme and DNA control; format: protein assay
# Method in brief: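 Topo II inhibition read as ATP-dependent unknotting of P4 DNA, compared with enzyme-only and DNA-only control reactions.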
# DNA topoisomerase II [9] = molecular target: T1, DNA topoisomerase II; test: In vitro inhibitory activity at 100 uM against topoisomerase II measured as ATP-dependent unknotting of P4 DNA compared to enzyme and DNA control.; format: protein assay
# [10] = molecular target: T2, DNA topoisomerase 1 (Homo sapiens) (UniProt P11387); test: In vitro inhibitory activity at 100 uM against topoisomerase I measured as ATP-independent relaxation of supercoiled plasmid DNA compared to enzyme and DNA control.
# T2 sequence (whole entry): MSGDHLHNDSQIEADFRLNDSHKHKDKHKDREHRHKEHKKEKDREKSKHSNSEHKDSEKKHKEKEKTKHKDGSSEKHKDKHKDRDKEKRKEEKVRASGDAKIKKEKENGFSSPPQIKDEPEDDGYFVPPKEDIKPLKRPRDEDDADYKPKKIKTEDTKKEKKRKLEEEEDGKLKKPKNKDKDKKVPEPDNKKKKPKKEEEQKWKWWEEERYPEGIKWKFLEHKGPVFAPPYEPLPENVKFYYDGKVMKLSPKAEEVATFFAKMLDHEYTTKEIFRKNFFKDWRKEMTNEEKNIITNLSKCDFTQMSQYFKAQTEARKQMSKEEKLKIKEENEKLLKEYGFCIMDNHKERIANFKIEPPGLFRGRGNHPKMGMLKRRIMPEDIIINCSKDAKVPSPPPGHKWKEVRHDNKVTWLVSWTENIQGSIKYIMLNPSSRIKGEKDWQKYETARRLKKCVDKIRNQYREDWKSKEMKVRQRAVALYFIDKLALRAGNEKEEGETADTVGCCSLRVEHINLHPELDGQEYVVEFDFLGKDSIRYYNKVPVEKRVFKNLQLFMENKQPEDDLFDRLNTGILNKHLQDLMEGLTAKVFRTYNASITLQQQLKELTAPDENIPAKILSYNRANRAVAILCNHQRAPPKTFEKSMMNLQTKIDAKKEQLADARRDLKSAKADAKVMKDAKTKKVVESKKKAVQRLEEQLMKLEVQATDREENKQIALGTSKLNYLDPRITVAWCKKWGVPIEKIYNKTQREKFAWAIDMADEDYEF
# MCF7 [11] = test: as §3; format: functional, Homo sapiens; method in brief: as §2
# A549 [12] = test: In vitro percent inhibition of A549, lung carcinoma.; format: functional, Homo sapiens
# Tubulin alpha chain = Tubulin alpha chain (Sus scrofa, UniProt P02550); test: In vitro inhibition of mammalian tubulin polymerization by 50%; Inactive
# KB [13] = test: In vitro growth inhibition of KB, epidermoid carcinoma of the nasopharynx; format: functional, cell-based; details: Homo sapiens; method in brief: as §2
# KB [14] = test: In vitro epidermoid carcinoma of the nasopharynx; format: functional, Homo sapiens; method in brief: as §2
# A549 (Homo sapiens) = test: In vitro percent inhibition of A549, lung carcinoma
# KB [15] = test: In vitro percent inhibition of KB, epidermoid carcinoma of the nasopharynx.; format: functional, Homo sapiens
# MCF7 [16] = test: In vitro percent inhibition of MCF-7, breast adenocarcinoma.; format: functional, Homo sapiens
# SK-MEL-2 [17] = test: In vitro percent inhibition of SK-MEL-2, malignant melanoma.; format: functional, Homo sapiens
# CAKI-1 [18] = test: as §1; format: functional, Homo sapiens
# Tubulin alpha chain, sequence (P02550 whole entry, looked up): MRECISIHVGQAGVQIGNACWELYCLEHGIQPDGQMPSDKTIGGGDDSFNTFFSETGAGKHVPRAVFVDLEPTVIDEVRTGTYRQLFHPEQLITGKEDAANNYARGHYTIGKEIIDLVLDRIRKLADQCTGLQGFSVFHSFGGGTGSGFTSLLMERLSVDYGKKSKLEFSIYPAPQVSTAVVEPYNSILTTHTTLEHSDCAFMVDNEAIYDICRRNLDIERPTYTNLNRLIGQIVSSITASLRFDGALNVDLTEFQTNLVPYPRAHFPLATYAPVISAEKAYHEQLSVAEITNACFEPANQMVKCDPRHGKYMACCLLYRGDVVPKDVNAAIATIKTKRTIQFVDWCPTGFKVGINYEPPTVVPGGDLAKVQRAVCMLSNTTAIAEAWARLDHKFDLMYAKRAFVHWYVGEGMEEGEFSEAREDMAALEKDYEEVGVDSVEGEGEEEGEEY
IC50 (Tubulin) [µM],EC50 (KB [3]) [µg/mL],EC50 (MCF7 [4]) [µg/mL],EC50 (SK-MEL-2 [6]) [µg/mL],EC50 (A549 [7]) [µg/mL],inhibition (DNA topoisomerase II [9]) [%],inhibition [10] [%],SMILES,Inhibition (CAKI-1 [1]) [%],EC50 (CAKI-1 [2]) [µg/mL],Inhibition (SK-MEL-2 [5]) [%],also measured
> 40,4.8,10.7,> 19.5,9.7,,,Br.CSc1ccc2c(cc1=O)[C@@H](NC(=O)c1ccc(N)cc1)CCc1cc(O)c(O)c(O)c1-2,37,> 19.5,42,
,,,,,,,COc1cc2c(c(O)c1O)-c1ccc(SC)c(=O)cc1[C@@H](NC(C)=O)CC2,,,,IC50 (DNA topoisomerase II [8]): > 150 µM
,,,,,100,0,CSc1ccc2c(cc1=O)[C@@H](NC(=O)c1ccc(N)cc1)CCc1cc(O)c(O)c(O)c1-2 [listing 1 of 2 here],,,,
> 40,12.3,> 12.9,12.9,> 25.9,0,0,CCC(=O)Oc1cc2c(c(OC(=O)CC)c1OC(=O)CC)-c1ccc(SC)c(=O)cc1[C@@H](NC(=O)c1ccc([N+](=O)[O-])cc1)CC2,16,> 25.9,,Inhibition (MCF7 [11]): 40%; Inhibition (A549 [12]): 29%
,,,,,,,COc1cc([C@@H]2c3cc4c(cc3[C@@H](O[C@@H]3O[C@@H]5CO[C@@H](C)O[C@H]5[C@H](O)[C@H]3O)[C@H]3COC(=O)[C@H]23)OCO4)cc(OC)c1O [ETOPOSIDE],,,,IC50 (Tubulin alpha chain): Not Active
,,13.6,,,,,CSc1ccc2c(cc1=O)[C@@H](NC(C)=O)CCc1cc(O)c(O)c(O)c1-2,22,,0,EC50 (KB [13]): > 17.8 µg/mL; Inhibition (KB [14]): 0%; IC50 (DNA topoisomerase II [8]): 9 µM
,> 18,14.8,> 18,> 18,,,CSc1ccc2c(cc1=O)[C@@H](NC(=O)c1ccc(N)cc1)CCc1cc(O)c(O)c(O)c1-2 [listing 2 of 2 here],13,> 18,0,Inhibition (KB [14]): 35%; Inhibition (A549 (Homo sapiens)): 39%
,> 13.2,> 13.2,> 13.2,> 13.2,100,0,Br.CSc1ccc2c(cc1=O)[C@@H](N)CCc1cc(O)c(O)c(O)c1-2,,> 13.2,,Inhibition (KB [15]): 0%; Inhibition (MCF7 [16]): 23%; Inhibition (A549 [12]): 0%; Inhibition (SK-MEL-2 [17]): 0%; Inhibition (CAKI-1 [18]): 2%
> 40,,,,,100,0,CSc1ccc2c(cc1=O)[C@@H](NC(=O)c1ccc(CBr)cc1)CCc1cc(O)c(O)c(O)c1-2,,,,
> 40,,,,,0,0,CSc1ccc2c(cc1=O)[C@@H](NC(=O)C13CC4CC(CC(C4)C1)C3)CCc1cc(O)c(O)c(O)c1-2,,,,
> 40,9.6,8.6,> 9.6,> 9.6,100,100,CSc1ccc2c(cc1=O)[C@@H](NC(=O)c1cc(O)c(O)c(O)c1)CCc1cc(O)c(O)c(O)c1-2,29,> 9.6,30,Inhibition (A549 [12]): 30%
> 40,,,,,100,0,CSc1ccc2c(cc1=O)[C@@H](NC(=O)c1cc([N+](=O)[O-])cc([N+](=O)[O-])c1)CCc1cc(O)c(O)c(O)c1-2,,,,
